Data reported in ChEMBL document CHEMBL4354843, “Structure-Based Design of a Potent and Selective Covalent Inhibitor for SRC Kinase That Targets a P-Loop Cysteine” (J Med Chem, 2020).

Assays:
[1] = system: Hepatocyte growth factor receptor (Homo sapiens), P08581 [Y1235D]; assay: Binding affinity to human partial length MET Y1235D mutant (D1010 to S1367 residues) expressed in bacterial expression system assessed as residual binding level at 1 uM by Kinomescan method relative to control
In short: (§1)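 KinomeScan active site-directed competition binding panel (468 kinases), compound tested at 1 μM. Result expressed as remaining kinase signal versus DMSO control (percent of control).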

[2] = target: Cyclin-dependent kinase 2 (Homo sapiens) (UniProt P24941); assay: Binding affinity to wild-type human full length CDK2 (M1 to L298 residues) expressed in bacterial expression system assessed as residual binding level at 1 uM by Kinomescan method relative to control
In short: (§2)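 Active-site-directed KinomeScan competition binding panel covering 468 kinases, compound tested at 1 μM. Each readout is the kinase signal remaining with compound, expressed as a percentage of the DMSO control. […]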

[3] = target: MAP kinase-activated protein kinase 2 (Homo sapiens) (UniProt P49137); assay: Binding affinity to wild-type human partial length MAPKAPK2 (V48 to D345 residues) expressed in bacterial expression system assessed as residual binding level at 1 uM by Kinomescan method relative to control
[4] = system: Tyrosine-protein kinase ABL1 (Homo sapiens), P00519 [F317L]; assay: Binding affinity to human non-phosphorylated ABL1 F317L mutant (S229 to K512 residues) expressed in mammalian expression system assessed as residual binding level at 1 uM by Kinomescan method relative to control; in short: as §1
[5] = target: Dual serine/threonine and tyrosine protein kinase (Homo sapiens) (UniProt Q6XUX3); assay: Binding affinity to wild-type human full length RIPK5 (M1 to T929 residues) expressed in mammalian expression system assessed as residual binding level at 1 uM by Kinomescan method relative to control
Chain of Dual serine/threonine and tyrosine protein kinase (Homo sapiens) (Q6XUX3 whole entry, the tested form may be a part): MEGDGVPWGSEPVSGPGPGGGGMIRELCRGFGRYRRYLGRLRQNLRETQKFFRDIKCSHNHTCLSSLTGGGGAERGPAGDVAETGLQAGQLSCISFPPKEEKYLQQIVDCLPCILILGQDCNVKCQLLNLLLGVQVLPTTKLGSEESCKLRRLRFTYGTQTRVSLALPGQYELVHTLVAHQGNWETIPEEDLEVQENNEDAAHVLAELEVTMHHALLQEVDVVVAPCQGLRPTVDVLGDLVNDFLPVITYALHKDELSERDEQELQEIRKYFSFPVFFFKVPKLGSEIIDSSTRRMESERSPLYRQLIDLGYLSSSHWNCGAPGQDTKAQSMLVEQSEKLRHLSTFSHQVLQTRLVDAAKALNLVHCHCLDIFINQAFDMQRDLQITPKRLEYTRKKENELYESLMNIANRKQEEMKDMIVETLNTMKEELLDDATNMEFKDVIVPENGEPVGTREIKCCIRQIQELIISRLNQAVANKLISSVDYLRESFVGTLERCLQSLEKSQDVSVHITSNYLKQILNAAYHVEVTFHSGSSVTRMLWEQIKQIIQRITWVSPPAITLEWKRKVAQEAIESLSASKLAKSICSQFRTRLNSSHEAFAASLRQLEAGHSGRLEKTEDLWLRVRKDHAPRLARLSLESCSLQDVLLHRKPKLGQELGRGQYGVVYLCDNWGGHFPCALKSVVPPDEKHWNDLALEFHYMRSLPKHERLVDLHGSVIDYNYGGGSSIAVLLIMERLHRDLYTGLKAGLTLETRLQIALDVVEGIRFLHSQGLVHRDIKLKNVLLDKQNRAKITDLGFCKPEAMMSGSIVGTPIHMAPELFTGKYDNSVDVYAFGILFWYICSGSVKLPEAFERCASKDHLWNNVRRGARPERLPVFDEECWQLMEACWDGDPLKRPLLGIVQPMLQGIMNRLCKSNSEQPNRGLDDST
In short: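 Active-site-directed competition binding screen across a 468-kinase panel, run with the test compound at 1 μM. The read-out is the kinase signal remaining relative to a DMSO control, reported as a percentage. […]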

[6] = target: Serine/threonine-protein kinase tousled-like 1 (Homo sapiens) (UniProt Q9UKI8); assay: Binding affinity to wild-type human partial length TLK1 (K447 to A754 residues) expressed in bacterial expression system assessed as residual binding level at 1 uM by Kinomescan method relative to control
[7] = target: Tyrosine-protein kinase ABL2 (Homo sapiens) (UniProt P42684); assay: Binding affinity to wild-type human ABL2 (A248 to G542 residues) expressed in bacterial expression system assessed as residual binding level at 1 uM by Kinomescan method relative to control
In short: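 KinomeScan, an active site-directed competition binding panel of 468 kinases. The test compound was at 1 μM. The readout is remaining kinase binding as a percentage of the DMSO control. Scores above 35% were treated as weak binding and not listed.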

[8] = target: Serine/threonine-protein kinase haspin (Homo sapiens) (UniProt Q8TF76); assay: Binding affinity to wild-type human partial length HASPIN (I452 to K798 residues) expressed in mammalian expression system assessed as residual binding level at 1 uM by Kinomescan method relative to control
Chain of Serine/threonine-protein kinase haspin (Homo sapiens) (Q8TF76 whole entry, the tested form may be a part): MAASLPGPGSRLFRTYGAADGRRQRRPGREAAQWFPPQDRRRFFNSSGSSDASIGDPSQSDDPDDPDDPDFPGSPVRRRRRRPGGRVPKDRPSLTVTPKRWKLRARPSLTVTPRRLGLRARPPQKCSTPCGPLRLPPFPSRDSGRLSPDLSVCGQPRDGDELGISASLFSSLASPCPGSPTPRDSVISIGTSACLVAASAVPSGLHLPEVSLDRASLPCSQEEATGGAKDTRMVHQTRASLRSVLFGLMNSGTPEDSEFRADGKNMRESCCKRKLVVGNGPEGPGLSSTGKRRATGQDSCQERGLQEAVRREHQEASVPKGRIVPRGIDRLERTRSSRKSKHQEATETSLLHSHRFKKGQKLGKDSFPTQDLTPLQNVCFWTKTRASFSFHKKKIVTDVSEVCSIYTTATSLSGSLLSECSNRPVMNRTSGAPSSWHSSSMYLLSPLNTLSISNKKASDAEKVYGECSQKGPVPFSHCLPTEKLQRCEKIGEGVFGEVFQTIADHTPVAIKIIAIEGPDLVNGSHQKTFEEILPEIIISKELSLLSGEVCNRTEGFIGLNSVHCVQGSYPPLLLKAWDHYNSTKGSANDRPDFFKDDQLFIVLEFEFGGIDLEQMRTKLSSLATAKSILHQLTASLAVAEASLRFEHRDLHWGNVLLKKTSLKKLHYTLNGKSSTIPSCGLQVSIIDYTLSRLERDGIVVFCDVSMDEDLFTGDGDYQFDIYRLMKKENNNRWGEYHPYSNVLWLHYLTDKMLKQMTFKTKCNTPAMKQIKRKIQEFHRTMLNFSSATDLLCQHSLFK

[9] = system: Proto-oncogene tyrosine-protein kinase receptor Ret (Homo sapiens), P07949 [V804L]; assay: Binding affinity to human partial length RET V804L mutant (E713 to D1014 residues) expressed in bacterial expression system assessed as residual binding level at 1 uM by Kinomescan method relative to control; in short: as §1
Chain of Proto-oncogene tyrosine-protein kinase receptor Ret (Homo sapiens), P07949 [V804L] (P07949 whole entry V804L, the tested form may be a part): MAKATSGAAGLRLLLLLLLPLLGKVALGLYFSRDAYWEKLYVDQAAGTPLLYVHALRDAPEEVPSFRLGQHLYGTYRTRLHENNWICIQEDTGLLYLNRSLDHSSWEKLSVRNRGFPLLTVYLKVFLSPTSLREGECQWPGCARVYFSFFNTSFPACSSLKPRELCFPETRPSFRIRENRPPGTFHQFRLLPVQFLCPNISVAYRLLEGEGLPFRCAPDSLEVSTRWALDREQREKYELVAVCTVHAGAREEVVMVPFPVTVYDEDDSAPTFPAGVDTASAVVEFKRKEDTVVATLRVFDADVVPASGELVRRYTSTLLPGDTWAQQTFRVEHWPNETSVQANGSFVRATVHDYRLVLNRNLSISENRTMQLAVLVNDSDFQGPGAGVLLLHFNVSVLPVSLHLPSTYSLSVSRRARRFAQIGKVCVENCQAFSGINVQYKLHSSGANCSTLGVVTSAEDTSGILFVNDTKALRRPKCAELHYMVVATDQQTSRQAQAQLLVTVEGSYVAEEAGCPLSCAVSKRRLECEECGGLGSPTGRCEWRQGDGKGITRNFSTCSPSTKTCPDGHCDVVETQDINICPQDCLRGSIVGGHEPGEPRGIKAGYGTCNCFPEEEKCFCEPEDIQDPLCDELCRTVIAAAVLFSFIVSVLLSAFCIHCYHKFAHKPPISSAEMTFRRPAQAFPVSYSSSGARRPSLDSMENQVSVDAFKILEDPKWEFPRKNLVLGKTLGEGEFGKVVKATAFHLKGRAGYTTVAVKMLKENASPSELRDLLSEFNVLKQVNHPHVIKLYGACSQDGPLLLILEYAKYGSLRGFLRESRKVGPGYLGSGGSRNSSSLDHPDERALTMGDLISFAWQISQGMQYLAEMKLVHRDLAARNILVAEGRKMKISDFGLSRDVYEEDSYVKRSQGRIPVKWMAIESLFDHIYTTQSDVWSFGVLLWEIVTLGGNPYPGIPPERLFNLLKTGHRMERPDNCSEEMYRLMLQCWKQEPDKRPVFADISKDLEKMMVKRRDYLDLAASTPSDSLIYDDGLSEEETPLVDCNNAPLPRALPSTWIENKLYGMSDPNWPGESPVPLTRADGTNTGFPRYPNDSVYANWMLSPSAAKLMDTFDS

[10] = target: Serine/threonine-protein kinase WNK2 (Homo sapiens) (UniProt Q9Y3S1); assay: Binding affinity to wild-type human partial length WNK2 (V47 to D482 residues) expressed in mammalian expression system assessed as residual binding level at 1 uM by Kinomescan method relative to control
In short: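 Active site-directed competition binding panel (KinomeScan, 468 kinases). Test compound at 1 μM. Read-out is kinase binding remaining versus DMSO control, expressed as percent of control. Scores above 35% are treated as weak binding.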

[11] = target: Cyclin-dependent kinase 5 (Homo sapiens) (UniProt Q00535); assay: Binding affinity to wild-type human full length CDK5 (M1 to P292 residues) expressed in bacterial expression system assessed as residual binding level at 1 uM by Kinomescan method relative to control; in short: as §2
[12] = target: Serine/threonine-protein kinase Sgk1 (Homo sapiens) (UniProt O00141); assay: Binding affinity to wild-type human partial length SGK (I60 to L431 residues) expressed in mammalian expression system assessed as residual binding level at 1 uM by Kinomescan method relative to control
[13] = target: Mast/stem cell growth factor receptor Kit (Homo sapiens) (UniProt P10721); assay: Binding affinity to wild-type human partial length KIT (I571 to D952 residues) expressed in bacterial expression system assessed as residual binding level at 1 uM by Kinomescan method relative to control
Chain of Mast/stem cell growth factor receptor Kit (Homo sapiens) (P10721 whole entry, the tested form may be a part): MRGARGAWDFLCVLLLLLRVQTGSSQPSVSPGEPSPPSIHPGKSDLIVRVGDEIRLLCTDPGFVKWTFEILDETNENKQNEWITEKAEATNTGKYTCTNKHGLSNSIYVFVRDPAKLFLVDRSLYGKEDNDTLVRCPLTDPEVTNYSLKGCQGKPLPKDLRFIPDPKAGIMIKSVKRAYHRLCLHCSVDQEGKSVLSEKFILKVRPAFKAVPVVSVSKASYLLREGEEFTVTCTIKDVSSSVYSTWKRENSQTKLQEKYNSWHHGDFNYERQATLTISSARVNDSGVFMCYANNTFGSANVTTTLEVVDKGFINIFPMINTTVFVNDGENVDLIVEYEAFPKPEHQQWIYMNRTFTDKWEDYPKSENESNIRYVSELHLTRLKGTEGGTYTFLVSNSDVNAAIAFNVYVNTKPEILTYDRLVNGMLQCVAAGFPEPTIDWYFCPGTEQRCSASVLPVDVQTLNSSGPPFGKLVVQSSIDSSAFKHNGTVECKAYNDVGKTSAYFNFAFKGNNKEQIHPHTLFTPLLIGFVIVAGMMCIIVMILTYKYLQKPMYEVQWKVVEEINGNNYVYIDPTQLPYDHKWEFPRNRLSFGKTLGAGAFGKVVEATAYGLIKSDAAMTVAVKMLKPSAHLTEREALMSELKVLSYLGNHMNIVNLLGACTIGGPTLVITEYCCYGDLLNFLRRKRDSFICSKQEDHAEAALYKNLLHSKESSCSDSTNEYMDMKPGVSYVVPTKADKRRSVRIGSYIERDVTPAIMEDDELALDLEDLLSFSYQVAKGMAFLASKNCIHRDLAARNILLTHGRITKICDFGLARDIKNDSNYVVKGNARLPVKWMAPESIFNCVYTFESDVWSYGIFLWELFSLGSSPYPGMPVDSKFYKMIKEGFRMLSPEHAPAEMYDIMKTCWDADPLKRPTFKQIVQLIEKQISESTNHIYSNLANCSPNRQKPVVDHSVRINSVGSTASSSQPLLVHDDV

[14] = target: Homeodomain-interacting protein kinase 1 (Homo sapiens) (UniProt Q86Z02); assay: Binding affinity to wild-type human partial length HIPK1 (M146 to I555 residues) expressed in mammalian expression system assessed as residual binding level at 1 uM by Kinomescan method relative to control
Chain of Homeodomain-interacting protein kinase 1 (Homo sapiens) (Q86Z02 whole entry, looked up, the tested form may be a part): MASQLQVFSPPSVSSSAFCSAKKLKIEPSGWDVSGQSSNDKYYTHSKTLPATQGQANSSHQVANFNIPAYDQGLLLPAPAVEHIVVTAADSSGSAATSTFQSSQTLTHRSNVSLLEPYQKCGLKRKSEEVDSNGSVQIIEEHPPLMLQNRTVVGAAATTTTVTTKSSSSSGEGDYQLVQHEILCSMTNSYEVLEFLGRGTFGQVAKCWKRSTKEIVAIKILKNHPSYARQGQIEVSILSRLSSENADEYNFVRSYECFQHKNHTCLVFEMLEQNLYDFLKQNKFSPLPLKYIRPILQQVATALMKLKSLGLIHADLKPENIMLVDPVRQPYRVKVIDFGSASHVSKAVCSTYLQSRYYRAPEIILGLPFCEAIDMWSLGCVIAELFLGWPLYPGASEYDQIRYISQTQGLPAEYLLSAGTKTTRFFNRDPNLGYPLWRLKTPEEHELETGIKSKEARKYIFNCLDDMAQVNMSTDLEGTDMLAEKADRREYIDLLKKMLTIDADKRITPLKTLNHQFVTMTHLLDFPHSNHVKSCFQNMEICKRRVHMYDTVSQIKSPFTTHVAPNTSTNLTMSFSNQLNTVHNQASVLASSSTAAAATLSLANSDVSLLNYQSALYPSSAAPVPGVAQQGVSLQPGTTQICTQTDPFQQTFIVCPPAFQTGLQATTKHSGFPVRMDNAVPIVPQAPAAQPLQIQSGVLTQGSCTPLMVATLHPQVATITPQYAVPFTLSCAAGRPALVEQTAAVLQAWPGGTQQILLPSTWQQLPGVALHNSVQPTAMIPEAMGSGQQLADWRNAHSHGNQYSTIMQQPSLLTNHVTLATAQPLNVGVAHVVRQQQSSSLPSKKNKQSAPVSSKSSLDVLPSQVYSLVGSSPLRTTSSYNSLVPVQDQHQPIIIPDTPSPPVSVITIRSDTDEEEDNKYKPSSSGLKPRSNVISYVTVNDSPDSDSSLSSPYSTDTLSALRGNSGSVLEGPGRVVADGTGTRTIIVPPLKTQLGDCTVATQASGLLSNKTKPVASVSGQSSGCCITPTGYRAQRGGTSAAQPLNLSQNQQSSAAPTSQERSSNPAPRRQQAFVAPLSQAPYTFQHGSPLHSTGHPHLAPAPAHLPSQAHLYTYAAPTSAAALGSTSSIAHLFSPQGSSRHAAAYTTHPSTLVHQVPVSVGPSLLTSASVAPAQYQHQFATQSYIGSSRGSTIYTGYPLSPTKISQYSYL

[15] = target: Myosin light chain kinase family member 4 (Homo sapiens) (UniProt Q86YV6); assay: Binding affinity to wild-type human partial length MYLK4 (V79 to S380 residues) expressed in bacterial expression system assessed as residual binding level at 1 uM by Kinomescan method relative to control
[16] = target: Cyclin-dependent kinase 9 (Homo sapiens) (UniProt P50750); assay: Binding affinity to wild-type human full length CDK9 (M1 to F372 residues) expressed in bacterial expression system assessed as residual binding level at 1 uM by Kinomescan method relative to control; in short: as §2
[17] = system: Epidermal growth factor receptor (Homo sapiens), P00533 [G719S]; assay: Binding affinity to human partial length EGFR G719S mutant (R669 to V1011 residues) expressed in bacterial expression system assessed as residual binding level at 1 uM by Kinomescan method relative to control; in short: as §1
[18] = target: NUAK family SNF1-like kinase 2 (Homo sapiens) (UniProt Q9H093); assay: Binding affinity to wild-type human partial length SNARK (P22 to A333 residues) expressed in mammalian expression system assessed as residual binding level at 1 uM by Kinomescan method relative to control
[19] = target: Bone morphogenetic protein receptor type-1A (Homo sapiens) (UniProt P36894); assay: Binding affinity to wild-type human partial length BMPR1A (Q214 to I532 residues) expressed in bacterial expression system assessed as residual binding level at 1 uM by Kinomescan method relative to control
[20] = target: Tyrosine-protein kinase Fer (Homo sapiens) (UniProt P16591); assay: Binding affinity to wild-type human partial length FER (S542 to T822 residues) expressed in bacterial expression system assessed as residual binding level at 1 uM by Kinomescan method relative to control
[21] = target: Fibroblast growth factor receptor 1 (Homo sapiens, UniProt P11362); assay: Binding affinity to wild-type human partial length FGFR1 (P357 to V669 residues) expressed in bacterial expression system assessed as residual binding level at 1 uM by Kinomescan method relative to control

Measured: Activity

C=CC(=O)Nc1ccccc1Nc1nc(Nc2ccc(N3CCN(C)CC3)cc2)ncc1C(=O)Nc1c(C)cccc1Cl
0.35%: [7]
95%: [12] | [17]
64%: [10]
0.9%: [4]
40%: [13]
100%: all other assays above
